Source: PubChem (Sanford-Burnham Center for Chemical Genomics)
EBI2 block: EBI2 (human) antagonism | P32249 | EBI2 beta-arrestin recruitment, luminescence, 7a,25-OHC stimulated | inhibition, % at 5 µM | 0.81% of 360,000 active | AID 651636; in the data active means inhibition above about 38%;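 further: enzyme fragment complementation signal reports receptor beta-arrestin coupling in cells; 0% = agonist plus DMSO wells and 100% = wells without agonist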
APJ antag: APJ receptor antagonism | CHO-K1 APJ beta-arrestin complementation, luminescence | inhibition, % at 20 µM | 0.32% of 330,000 active;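 active means inhibition above about 40% at 20 µM, limit read from the data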;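 further: cells challenged with 10 nM apelin-13 agonist together with compound; plate controls were apelin-13 plus DMSO wells for no effect and DMSO wells lacking apelin-13 for full effect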
APJ agonist: APJ receptor agonism; P35414; CHO-K1 APJ PathHunter beta-arrestin, luminescence; 0% DMSO wells, 100% apelin; activation, % at 20 µM; 0.11% of 330,000 active; AID 2520;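 active means activation more than six SD over the plate average, tested at 20 µM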;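 further: 0% = DMSO alone and 100% = apelin-13 at 10 nM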
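Assay system: CHO-K1 APJ beta-arrestin complementation cell line / Compound: single test compound dose, 20 µM final, 1% DMSO / Times: overnight seeding, 90 min compound at 25 °C, 1 h detection / Technique: beta-gal luminescence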
CCR6 antagonist: antagonists of human CCR6 receptor; P51684; CHO-K1 CCR6 PathHunter beta-arrestin, luminescence, CCL20-stimulated; inhibition, % at 20 µM; 0.49% of 340,000 active; AID 493098;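 active means compounds whose inhibition of the agonist-driven luminescence signal at 20 µM reaches about 50%, limit read from the data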;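 further: cells stimulated with CCL20 at 14 nM final; plate controls were DMSO with CCL20 for no effect and DMSO without agonist for full effect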
Target sequence (P51684 whole entry, looked up): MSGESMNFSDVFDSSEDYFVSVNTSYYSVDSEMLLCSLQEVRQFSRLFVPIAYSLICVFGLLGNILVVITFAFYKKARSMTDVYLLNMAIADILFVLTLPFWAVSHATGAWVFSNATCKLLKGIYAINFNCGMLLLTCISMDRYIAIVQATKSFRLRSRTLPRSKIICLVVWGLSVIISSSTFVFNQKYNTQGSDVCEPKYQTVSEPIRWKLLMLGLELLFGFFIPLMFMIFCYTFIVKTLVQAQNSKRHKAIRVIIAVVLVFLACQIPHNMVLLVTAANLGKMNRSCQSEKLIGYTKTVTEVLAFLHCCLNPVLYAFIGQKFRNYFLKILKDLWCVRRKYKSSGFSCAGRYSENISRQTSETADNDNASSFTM
CXCR6 block: CXCR6 (human) receptor inhibition. O00574. CHO-K1 PathHunter CXCR6 beta-arrestin, luminescence. inhibition, % at 20 µM. 0.36% of 360,000 active; in the data active means inhibition above about 34%, passing the limit was not always enough;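 further: antagonist mode with CXCL16 agonist at 10 nM final; 0% = 10 nM CXCL16 with DMSO and 100% = unstimulated wells without agonist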
APJ ag confirm: confirmation of human APJ apelin receptor agonists. shares compounds with APJ agonist. AID 2764. CHO-K1 APJ PathHunter beta-arrestin, luminescence. activation, % at 20 µM. 10% of 310 active;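 active means activation above 40%, taking the highest of four retests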;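 further: plate controls were DMSO wells for no effect and apelin-13 at 10 nM for full effect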
* hit, by the source's call; x = no result shown. Hits are enriched below; roughly 1.5% of the tested compounds scored in any of these assays.

SMILES	EBI2 block	APJ antag	APJ agonist	CCR6 antagonist	CXCR6 block	APJ ag confirm
COC(=O)Cn1c(O)c(N=NC(=O)CNC(=O)c2ccncc2)c2ccccc21	-11	11	-1	18	4	x
CN(C)CCCN(C(=O)c1ccc([N+](=O)[O-])s1)c1nc2cc3c(cc2s1)OCCO3	-14	-145	131*	-9	-10	38
Cc1cccc(N2CCN(C(=O)CNC(=O)Cc3ccccc3)CC2)c1C	12	-7	-2	16	-3	x
O=C(Nc1ccc(-c2nc3ccccc3o2)cc1)c1ccc(N2CCOCC2)c([N+](=O)[O-])c1	-36	9	29*	8	7	24
O=C(COC(=O)c1ccc2ncsc2c1)Nc1ccc(OC(F)(F)F)cc1	-3	2	18*	5	-4	13
N#Cc1ccc(NC(=O)Nc2ccc(Oc3ccc(NC(=O)Nc4ccc(C#N)cc4)cc3)cc2)cc1	-33	-59	19*	-14	-16	36
CCn1c(CC(=O)Nc2ccc(C)c(Cl)c2)nnc1SCC(=O)Nc1nc(C)cs1	-1	-14	20*	3	-8	5
CC(=O)c1c(C)[nH]c(C(=O)OCC(=O)Nc2cc(Cl)ccc2[N+](=O)[O-])c1C	-2	-16	17*	-32	-5	18
COc1ccc(-n2nnnc2C(c2cccs2)N2CCN(C/C=C/c3ccccc3)CC2)cc1 (stereo unspecified)	42	x	x	x	-1	x
COc1cc2c(cc1NC(=O)c1cccc([N+](=O)[O-])c1)oc1ccccc12	-31	-15	42*	7	-1	53*
COC(=O)CSc1nnc([C@H](CC(C)C)NC(=O)OC(C)(C)C)o1	-3	-12	-1	5	3	x
Cc1ccc(S(=O)(=O)Nc2cccc3ncccc23)cc1	7	-17	-4	5	3	x
CCOC(=O)c1ccc(N2C(=O)C=CC2=O)cc1	4	14	0	113*	101*	x
C#CCCOC(=O)N1C2=NC(C(=O)OC)=C(C(=O)OC)[C@@H]3N(CC=C)c4ccccc4[C@]23C[C@H]1C(=O)OC	-1	1	-2	4	-3	x
COc1ccc(S(=O)(=O)Oc2ccc3ccccc3c2)cc1	-5	-8	-2	5	6	x
S=C(NCC1CCCO1)Nc1ccccc1 (stereo unspecified)	-5	-12	-3	4	-4	x
O=c1[nH]c2ccc(Br)cc2o1	6	x	x	7	-1	x
Cc1cccc(C(=O)O/N=C(\N)Cc2cccc3ccccc23)c1	-12	-143	42*	-24	-17	33
O=C(NNC(=O)c1ccco1)c1ccc(NS(=O)(=O)c2cccs2)cc1	2	7	2	6	2	x
CCc1ccc2nc(N(CCCN(C)C)C(=O)c3ccc(S(=O)(=O)N4CCc5ccccc5C4)cc3)sc2c1	-3	6	60*	-9	-1	33
O=C(COC(=O)c1ccc2c(c1Cl)C(=O)c1ccccc1C2=O)NC1CC1	-9	-29	13*	-18	-24	25
COc1ccc(C(=O)/C=C/C(=O)N(Cc2ccccc2)C(C(=O)NC2CCCCC2)c2ccncc2)c(O)c1 (stereo unspecified)	8	9	-5	4	13	x
O=C(Nc1ccc(N2CCN(C(=O)c3ccco3)CC2)c(Cl)c1)c1cc2ccccc2o1	-51	-45	17*	-17	-4	34
Fc1ccc2[nH]c3c(N4CCN(c5ccccc5)CC4)ncnc3c2c1	-6	-10	14*	-3	1	26
COc1ccc(/C=C/C(=O)N2CCN(C)CC2)cc1OC	-4	9	-3	-4	-8	x
SMILES	EBI2 block	APJ antag	APJ agonist	CCR6 antagonist	CXCR6 block	APJ ag confirm
Cc1cc(C)c2nc(C)cc(N/N=C/c3ccc(O)cc3)c2c1	-4	1	42*	8	5	30
Cc1ccc(CCN=c2c([N+](=O)[O-])nn(-c3ccccc3)n2O)cc1	-9	-46	14*	-24	-13	25
CN(C)CCCN(C(=O)c1cc2cc([N+](=O)[O-])ccc2s1)c1nc2cc3c(cc2s1)OCCO3	-14	-4	43*	26	6	21
CCCCNC(=S)NNC(=O)c1cc(-c2cccnc2)nc2ccccc12	1	0	-9	54*	22	x
CC(=O)c1c[nH]c(C(=O)NCc2ccccc2Cl)c1	-22	0	-2	11	-6	x
CC(C)C1Nc2c(O)cc(Cl)c([N+](=O)[O-])c2C2C=CCC21 (stereo unspecified)	2	x	x	50*	30	x
CCN(CC)CCNC(=O)c1cc(-c2cccnc2)nc2ccc(S(=O)(=O)N3CCC(C)CC3)cc12	-4	-21	52*	12	0	13
COc1ccc(C(=O)O/N=C(\N)Cc2ccc([N+](=O)[O-])cc2)c(OC)c1	5	-24	21*	-12	-10	32
COc1ccccc1C/C(N)=N/OC(=O)c1cccc([N+](=O)[O-])c1	-7	-95	11*	-17	-11	37
CCN(CC)c1ccc(/C=C2\CCC(/C=C(/C#N)C(=O)Nc3ccccc3F)=C2N2CCOCC2)cc1	27	x	x	102*	45*	x
O=C(NCc1cccnc1)/C(=C\c1ccc(-c2ccc(Cl)c(Cl)c2)o1)S(=O)(=O)c1ccccc1	64*	x	x	45	24	x
COc1ccc(CNCCS(=O)(=O)NN2CCOCC2)cc1	-5	x	x	9	-3	x
COc1ccc(C2=C(N)c3ccccc3C2=O)cc1	-4	12	0	19	8	x
CCSc1nc(O)c(CC)c(=O)n1C(C)CC (stereo unspecified)	-1	-19	39*	-25	-3	61*
C/C(=N\Nc1nc2ccccc2s1)c1cccs1	20	5	-10	4	1	x
C/C(=N\NC(=O)C(O)c1ccccc1)c1cccnc1 (stereo unspecified)	-7	-2	-2	-1	2	x
O=C(COC(=O)CCOc1ccccc1)NCCc1ccccc1	0	21	1	15	-1	x
O=C(OCc1nnc(-c2ccc(Br)cc2)o1)c1cncc(Br)c1	-9	-5	0	5	-6	x
N/C(Cc1ccccc1)=N\OC(=O)c1cccc2ccccc12	15	-33	12*	6	-26	37
COc1ccc(NC2CCCN(C(=O)c3cn(C)c4ccccc34)C2)cc1 (stereo unspecified)	-10	4	-2	-4	-8	x
